{"source": "ChEMBL document CHEMBL3232976", "about": "“Investigation of the cytotoxic, genotoxic, and apoptosis-inducing effects of estragole isolated from fennel (Foeniculum vulgare)” (J Nat Prod, 2014)", "key": {"HepG2 [1]": {"system": "HepG2", "test": "Induction of early apoptosis in human HepG2 cells assessed as decrease mitochondrial membrane potential at 0.5 uM after 4 hrs by JC-1 staining relative to control", "format": "functional", "set-up": "scale not given: the % may be the effect or the level left", "in_short": "(§1)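 Cells seeded 48 h before a 4 h exposure; 0.5 μM valinomycin for 4 h as depolarizing positive control. Stained with JC-1 plus DAPI (necrotic cells), read by automated fluorescence image cytometry. Depolarization seen as a fall in red/green ratio; gated as % depolarized cells. Three independent experiments, mean ± SEM.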"}, "HepG2 [2]": {"system": "HepG2", "test": "Cytotoxicity against human HepG2 cells assessed as cell viability at 42.28 ug/ml after 4 hrs by MTT assay relative to control", "format": "functional", "settings": "HepG2, 4 h, read-out: Activity", "in_short": "(§2)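 HepG2 seeded at 1 × 10^5 cells/well in phenol red-free MEM, grown 24 h, then exposed 4 h to eight concentrations (dissolved in MEM; 2% Triton X100 positive control). MTT 1 mg/mL added for 2 h at 37 °C, formazan dissolved in 2-propanol, A570 minus A650. Viability as % of untreated controls; three independent experiments, mean ± SEM.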"}, "HepG2 [3]": {"system": "HepG2", "test": "Cytotoxicity against human HepG2 cells assessed as cell viability at 21.14 ug/ml after 4 hrs by MTT assay relative to control", "format": "functional", "settings": "HepG2, 4 h, read-out: Activity", "in_short": "as §2"}, "HepG2 [4]": {"system": "HepG2", "test": "Cytotoxicity against human HepG2 cells assessed as cell viability at 10.57 ug/ml after 4 hrs by MTT assay relative to control", "format": "functional", "settings": "HepG2, 4 h, read-out: Activity", "in_short": "as §2"}, "HepG2 [5]": {"system": "HepG2", "test": "Cytotoxicity against human HepG2 cells assessed as cell viability at 5.28 ug/ml after 4 hrs by MTT assay relative to control", "format": "functional", "settings": "HepG2, 4 h, read-out: Activity", "in_short": "as §2"}, "HepG2 [6]": {"system": "HepG2", "test": "Cytotoxicity against human HepG2 cells assessed as cell viability at 2.64 ug/ml after 4 hrs by MTT assay relative to control", "format": "functional", "settings": "HepG2, 4 h, read-out: Activity", "in_short": "as §2"}, "HepG2 [7]": {"system": "HepG2", "test": "Cytotoxicity against human HepG2 cells assessed as cell viability at 1.32 ug/ml after 4 hrs by MTT assay relative to control", "format": "functional", "settings": "HepG2, 4 h, read-out: Activity", "in_short": "as §2"}, "HepG2 [8]": {"system": "HepG2", "test": "Cytotoxicity against human HepG2 cells assessed as cell viability at 0.67 ug/ml after 4 hrs by MTT assay relative to control", "format": "functional", "settings": "HepG2, 4 h, read-out: Activity", "in_short": "as §2"}, "HepG2 [9]": {"system": "HepG2", "test": "Cytotoxicity against human HepG2 cells assessed as cell viability at 84.55 ug/ml after 4 hrs by trypan blue dye exclusion assay relative to control", "format": "functional", "settings": "HepG2, 4 h, read-out: Activity", "in_short": "(§3)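 Cells seeded at 5 × 10^5/well, grown 24 h, then exposed 4 h to the three highest MTT-tested concentrations. Trypan blue exclusion read on an automated cell counter, unstained cells counted as viable. Viability as % of total cells; three independent experiments, mean ± SEM.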"}, "HepG2 [10]": {"system": "HepG2", "test": "Cytotoxicity against human HepG2 cells assessed as cell viability at 42.28 ug/ml after 4 hrs by trypan blue dye exclusion assay relative to control", "format": "functional", "settings": "HepG2, 4 h, read-out: Activity", "in_short": "as §3"}, "HepG2 [11]": {"system": "HepG2", "test": "Cytotoxicity against human HepG2 cells assessed as cell viability at 21.14 ug/ml after 4 hrs by trypan blue dye exclusion assay relative to control", "format": "functional", "settings": "HepG2, 4 h, read-out: Activity", "in_short": "as §3"}, "HepG2 [12]": {"system": "HepG2", "test": "Cytotoxicity against human HepG2 cells assessed as cell viability at 84.55 ug/ml after 4 hrs by AO/DAPI double staining relative to control", "format": "functional", "settings": "HepG2, 4 h, read-out: Activity", "in_short": "(§4)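 Cells seeded at 5 × 10^5/well, grown 24 h, exposed 4 h to the three highest MTT-tested concentrations. Cell suspension loaded into cassettes coated with acridine orange (all cells) and DAPI (nonviable cells), then counted by automated fluorescence image analysis. Viability as % of total cells; three independent experiments, mean ± SEM.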"}, "HepG2 [13]": {"system": "HepG2", "test": "Cytotoxicity against human HepG2 cells assessed as cell viability at 42.28 ug/ml after 4 hrs by AO/DAPI double staining relative to control", "format": "functional", "settings": "HepG2, 4 h, read-out: Activity", "in_short": "as §4"}, "HepG2 [14]": {"system": "HepG2", "test": "Cytotoxicity against human HepG2 cells assessed as cell viability at 21.14 ug/ml after 4 hrs by AO/DAPI double staining relative to control", "format": "functional", "settings": "HepG2, 4 h, read-out: Activity", "in_short": "as §4"}, "HepG2 [15]": {"system": "HepG2", "test": "Induction of early apoptosis in human HepG2 cells assessed as decrease mitochondrial membrane potential at 84.55 ug/ml after 4 hrs by JC-1 staining relative to control", "format": "functional", "set-up": "scale not given: the % may be the effect or the level left", "in_short": "as §1"}, "HepG2 [16]": {"system": "HepG2", "test": "Induction of early apoptosis in human HepG2 cells assessed as decrease mitochondrial membrane potential at 42.28 ug/ml after 4 hrs by JC-1 staining relative to control", "format": "functional", "set-up": "scale not given: the % may be the effect or the level left", "in_short": "as §1"}, "HepG2 [17]": {"system": "HepG2", "test": "Induction of early apoptosis in human HepG2 cells assessed as decrease mitochondrial membrane potential at 21.14 ug/ml after 4 hrs by JC-1 staining relative to control", "format": "functional", "set-up": "scale not given: the % may be the effect or the level left", "in_short": "as §1"}, "HepG2 [18]": {"system": "HepG2", "test": "Induction of late apoptosis in human HepG2 cells assessed as induction of DNA fragmentation at 84.55 ug/ml after 4 hrs by […] relative to control", "format": "functional", "in_short": "(§5)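 Cells seeded 48 h before a 4 h exposure; 1 μM staurosporine positive control. Cells permeabilized with ethanol, washed to remove low-molecular-weight DNA, stained with DAPI, and DNA content read by automated image cytometry. Result as % sub-G1 cells below a manually set G1/G0 peak. Three independent experiments, mean ± SEM.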"}, "HepG2 [19]": {"system": "HepG2", "test": "Induction of late apoptosis in human HepG2 cells assessed as induction of DNA fragmentation at 42.28 ug/ml after 4 hrs by […] relative to control", "format": "functional", "in_short": "as §5"}, "HepG2 [20]": {"system": "HepG2", "test": "Induction of late apoptosis in human HepG2 cells assessed as induction of DNA fragmentation at 21.14 ug/ml after 4 hrs by […] relative to control", "format": "functional", "in_short": "as §5"}, "HepG2 [21]": {"system": "HepG2", "test": "Cytotoxicity against human HepG2 cells assessed as cell viability at 84.55 ug/ml after 4 hrs by MTT assay relative to control", "format": "functional", "settings": "HepG2, 4 h, read-out: Activity", "in_short": "as §2"}, "HepG2 [22]": {"system": "HepG2", "test": "Genotoxicity in human HepG2 cells assessed as DNA strand-breakage at 84.55 ug/ml after 4 hrs by alkaline comet assay", "settings": "hepg2, 4 h"}, "HepG2 [23]": {"system": "HepG2", "test": "Genotoxicity in human HepG2 cells assessed as DNA strand-breakage at 42.28 ug/ml after 4 hrs by alkaline comet assay", "settings": "hepg2, 4 h"}, "HepG2 [24]": {"system": "HepG2", "test": "Genotoxicity in human HepG2 cells assessed as DNA strand-breakage at 21.14 ug/ml after 4 hrs by alkaline comet assay", "settings": "hepg2, 4 h"}, "HepG2 [25]": {"system": "HepG2", "test": "Induction of late apoptosis in human HepG2 cells assessed as induction of DNA fragmentation at 1 uM after 4 hrs by […] relative to control", "format": "functional", "in_short": "as §5"}}}
{"smiles": "CC(C)[C@@H]1NC(=O)[C@H](C)OC(=O)[C@@H](C(C)C)NC(=O)[C@@H](C(C)C)OC(=O)[C@H](C(C)C)NC(=O)[C@H](C)OC(=O)[C@@H](C(C)C)NC(=O)[C@@H](C(C)C)OC(=O)[C@H](C(C)C)NC(=O)[C@H](C)OC(=O)[C@@H](C(C)C)NC(=O)[C@@H](C(C)C)OC1=O", "note": "[VALINOMYCIN]", "values": [{"measurement": "Activity", "setting": "HepG2 [1]", "value": 40.3, "unit": "%"}]}
{"smiles": "C=CCc1ccc(OC)cc1", "note": "[ESTRAGOLE]", "values": [{"measurement": "viability at 42.28 µg/mL", "setting": "HepG2 [2]", "value": 108, "unit": "%"}, {"measurement": "viability at 21.14 µg/mL", "setting": "HepG2 [3]", "value": 110, "unit": "%"}, {"measurement": "viability at 10.57 µg/mL", "setting": "HepG2 [4]", "value": 117, "unit": "%"}, {"measurement": "viability at 5.28 µg/mL", "setting": "HepG2 [5]", "value": 104, "unit": "%"}, {"measurement": "viability at 2.64 µg/mL", "setting": "HepG2 [6]", "value": 101, "unit": "%"}, {"measurement": "viability at 1.32 µg/mL", "setting": "HepG2 [7]", "value": 94.8, "unit": "%"}, {"measurement": "viability at 0.67 µg/mL", "setting": "HepG2 [8]", "value": 106, "unit": "%"}, {"measurement": "viability at 84.55 µg/mL", "setting": "HepG2 [9]", "value": 85, "unit": "%"}, {"measurement": "viability at 42.28 µg/mL", "setting": "HepG2 [10]", "value": 93.3, "unit": "%"}, {"measurement": "viability at 21.14 µg/mL", "setting": "HepG2 [11]", "value": 92.7, "unit": "%"}, {"measurement": "viability at 84.55 µg/mL", "setting": "HepG2 [12]", "value": 90.2, "unit": "%"}, {"measurement": "viability at 42.28 µg/mL", "setting": "HepG2 [13]", "value": 91.7, "unit": "%"}, {"measurement": "viability at 21.14 µg/mL", "setting": "HepG2 [14]", "value": 90.9, "unit": "%"}, {"measurement": "Activity", "setting": "HepG2 [15]", "value": 13.2, "unit": "%"}, {"measurement": "Activity", "setting": "HepG2 [16]", "value": 12.3, "unit": "%"}, {"measurement": "Activity", "setting": "HepG2 [17]", "value": 15.9, "unit": "%"}, {"measurement": "Activity", "setting": "HepG2 [18]", "value": 4.9, "unit": "%"}, {"measurement": "Activity", "setting": "HepG2 [19]", "value": 3.7, "unit": "%"}, {"measurement": "Activity", "setting": "HepG2 [20]", "value": 3.4, "unit": "%"}, {"measurement": "viability at 84.55 µg/mL", "setting": "HepG2 [21]", "value": 103, "unit": "%"}, {"measurement": "Activity", "setting": "HepG2 [22]", "value": "Non-toxic"}, {"measurement": "Activity", "setting": "HepG2 [23]", "value": "Non-toxic"}, {"measurement": "Activity", "setting": "HepG2 [24]", "value": "Non-toxic"}]}
{"smiles": "CN[C@@H]1C[C@H]2O[C@@](C)([C@@H]1OC)n1c3ccccc3c3c4c(c5c6ccccc6n2c5c31)C(=O)NC4", "note": "[STAUROSPORINE]", "values": [{"measurement": "Activity", "setting": "HepG2 [25]", "value": 21.1, "unit": "%"}]}
